Source: publication PMC11809490 (RSC Advances, 2025)
Entries after “also recorded” stand apart in the source; their conditions may differ. Like-named read-outs stand apart in the source and are kept apart here.

Key:
MCF7 = test: MTT assay, cytotoxicity; assay type: cell-based, human; settings: read-out: IC50 MCF7
Outline: (§1)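 Cells in medium with 10% FBS, streptomycin and penicillin; 5000 cells per well. After 12 h, test compounds added at 0.1–40 μM, with 0.1% DMSO as vehicle, for 48 h. Then serum-free medium and MTT (5 mg mL−1) at 4:1 for 4 h at 37 °C. Formazan dissolved in DMSO, absorbance at 570 nm, normalized to DMSO control. IC50 from sigmoidal variable-slope nonlinear regression.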

22Rv1 = test: MTT assay, cytotoxicity; assay type: cell-based, human; settings: read-out: IC50 22Rv1
Outline: as §1

HEK293 = test: MTT assay, cytotoxicity to normal cells; assay type: cell-based, human; settings: for IC50: read-out: IC50 HEK293
Outline: as §1

C4-2 = test: MTT assay, cytotoxicity; assay type: cell-based, human
MIAPACA = test: MTT assay, cytotoxicity; assay type: cell-based, human; settings: read-out: IC50 MIAPACA, 48 h treatment, 0.1-40 μM
Outline: as §1

PC3 = test: MTT assay, cytotoxicity; assay type: cell-based, human; settings: read-out: IC50 PC3
Outline: as §1

[1] = tested on: prostate, breast, epithelial cancer cells; test: MTT assay, all tested cancer cell lines together; assay type: cell-based, human
Outline: as §1

C4-2 cells [2] = test: Acridine orange/ethidium bromide assay; assay type: cell-based, human; settings: 10 and 20 μM, 48 h
Outline: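 C4-2 cells (0.25 × 10^5) seeded on 12 mm coverslips for 12 h, then given DMSO or test compound (10 and 20 μM) for 48 h. After PBS wash, stained with AO (100 μg mL−1) plus EB (100 μg mL−1) in PBS for 20 min. Washed and imaged by fluorescence microscopy: FITC channel for green (AO, all cells), TRITC for red (EB, dead cells).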

tubulin in C4-2 cells = test: Tubulin immunofluorescence; assay type: cell-based, human; settings: 10 μM and 20 μM, 48 h
Outline: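 Fixed and permeabilized with ice-cold methanol. Blocked 1 h in 2% BSA/1% Triton X-100 in PBS. Tubulin antibody overnight at 4 °C, then FITC goat anti-mouse secondary 3 h in the dark. Imaged in FITC and DAPI channels.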

C4-2 cells [3] = test: Intracellular ROS levels, H2DCFDA staining; assay type: cell-based, human; settings: 10 μM and 20 μM, 48 h
Outline: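 C4-2 cells on coverslips got DMSO, test compound or H2O2 (10 μM) for 48 h. The figure legend gives test compound at 10 and 20 μM. Cells washed with PBS and loaded with H2DCFDA (2 μM final) in PBS, 40 min at 37 °C. Green signal imaged in FITC channel and expressed relative to DMSO. Three independent replicates; Student's t-test.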

C4-2 cells [4] = test: JC-1 staining, mitochondrial depolarization; assay type: cell-based, human; settings: 10 μM or 20 μM, 48 h
Outline: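 C4-2 cells (0.25 × 10^5) on 12 mm coverslips, seeded 12 h, then exposed to DMSO or test compound (10 or 20 μM) for 48 h. After PBS wash, incubated with JC-1 (2 μM) in PBS for 20 min. Imaged in FITC and TRITC channels: orange aggregates mark polarized mitochondria, green marks depolarized.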

C4-2 cells [5] = test: Clonogenic assay; assay type: cell-based, human; settings: 10 μM or 20 μM, 10 days
Outline: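 1000 C4-2 cells plated per well and exposed to test compound at 10 or 20 μM. […] Incubated 10–12 days, washed with PBS and fixed in cold methanol:acetic acid (3:1) for 5–10 min. Colonies photographed for number and size. Run in duplicate.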

p-53 and c-jun = test: Level of p-53 and c-jun; assay type: cell-based
[6] = normal human kidney cells, MTT, 48 h
[7] = read-out: IC50 C4-2, MTT, 48 h treatment, 0.1-40 μM
[8] = Homo sapiens, C4-2, 48 h, read-out: IC50 C4-2, MTT, 48 h treatment, 0.1-40 μM

Compound	IC50 (MCF7; Homo sapiens, MCF7, 48 h) [µM]	IC50 (22Rv1; Homo sapiens, 22Rv1, 48 h) [µM]	IC50 (HEK293; Homo sapiens, HEK293, 48 h) [µM]	IC50 (C4-2; [8]) [µM]	IC50 (PC3; Homo sapiens, PC-3, 48 h) [µM]	cytotoxicity against the tested cancer cells, in words (SAR) [1]	further results
2-(5-Isopropoxy-1H-indole-3-carbonyl)-3-(1-methyl-1H-indol-3-yl)acrylonitrile [21m]	–	–	–	–	–	–	IC50 (MCF7; MTT, 48 h treatment, 0.1-40 μM): 2.98 µM; IC50 (22Rv1; MTT, 48 h treatment, 0.1-40 μM): 16.4 µM; IC50 (HEK293; [6]): > 40 µM; IC50 (C4-2; [7]): 17.6 µM; IC50 (MIAPACA): 1.6 µM; IC50 (PC3; MTT, 48 h treatment, 0.1-40 μM): 11.7 µM
3-(1-Ethyl-1H-indol-3-yl)-2-(5-isopropoxy-1H-indole-3-carbonyl)acrylonitrile [21l]	–	–	–	–	–	–	IC50 (MCF7; MTT, 48 h treatment, 0.1-40 μM): 7.95 µM; IC50 (22Rv1; MTT, 48 h treatment, 0.1-40 μM): 2.5 µM; IC50 (HEK293; [6]): 37.9 µM; IC50 (C4-2; [7]): 26.4 µM; IC50 (MIAPACA): 37.6 µM; IC50 (PC3; MTT, 48 h treatment, 0.1-40 μM): 4.6 µM
CCn1cc(/C=C(\C#N)C(=O)c2c[nH]c3ccccc23)c2ccccc21 [21a, (E)-3-(1-Ethyl-1H-indol-3-yl)-2-(1H-indole-3-carbonyl)acrylonitrile]	10.2	> 40	> 40	3.9	13	–	–
N#CC(=Cc1cn(Cc2ccc(Cl)cc2)c2ccccc12)C(=O)c1c[nH]c2ccccc12 [21b, 3-(1-(4-Chlorobenzyl)-1H-indol-3-yl)-2-(1H-indole-3-carbonyl)acrylonitrile]	6.9	21.5	40	13.5	10.6	moderate activity	–
COc1ccc2[nH]cc(C(=O)C(C#N)=Cc3cn(C)c4ccccc34)c2c1 [21c, 2-(5-Methoxy-1H-indole-3-carbonyl)-3-(1-methyl-1H-indol-3-yl)acrylonitrile]	25.3	1.23	> 40	7.5	15.5	–	–
CCn1cc(C=C(C#N)C(=O)c2c[nH]c3ccc(OC)cc23)c2ccccc21 [21d, 3-(1-Ethyl-1H-indol-3-yl)-2-(5-methoxy-1H-indole-3-carbonyl)acrylonitrile]	10.9	25	39.2	8	> 40	–	–
COc1ccc2c(C(=O)C(C#N)=Cc3cn(C)c4ccccc34)c[nH]c2c1 [21e, 2-(6-Methoxy-1H-indole-3-carbonyl)-3-(1-methyl-1H-indol-3-yl)acrylonitrile]	12.5	28	> 40	15.7	7.61	reduced activity	–
CCn1cc(C=C(C#N)C(=O)c2c[nH]c3cc(OC)ccc23)c2ccccc21 [21f, 3-(1-Ethyl-1H-indol-3-yl)-2-(6-methoxy-1H-indole-3-carbonyl)acrylonitrile]	37	> 40	40	12.5	24	reduced activity	–
COc1ccc2c(C(=O)C(C#N)=Cc3cn(Cc4ccc(Cl)cc4)c4ccccc34)c[nH]c2c1 [21g, 3-(1-(4-Chlorobenzyl)-1H-indol-3-yl)-2-(6-methoxy-1H-indole-3-carbonyl)acrylonitrile]	10.5	34	> 40	13.3	14.3	reduced activity	–
CCOc1ccc2[nH]cc(C(=O)C(C#N)=Cc3cn(C)c4ccccc34)c2c1 [21h, 2-(5-Ethoxy-1H-indole-3-carbonyl)-3-(1-methyl-1H-indol-3-yl)acrylonitrile]	16.8	5.23	40	10	27.3	significantly enhanced cytotoxicity	–
CCOc1ccc2[nH]cc(C(=O)C(C#N)=Cc3cn(CC)c4ccccc34)c2c1 [21i, 2-(5-Ethoxy-1H-indole-3-carbonyl)-3-(1-ethyl-1H-indol-3-yl)acrylonitrile]	7.38	8.9	> 40	2.2	2.63	significantly enhanced cytotoxicity	–
CCCOc1ccc2[nH]cc(C(=O)C(C#N)=Cc3cn(CC)c4ccccc34)c2c1 [21j, 3-(1-Ethyl-1H-indol-3-yl)-2-(5-propoxy-1H-indole-3-carbonyl)acrylonitrile]	1.2	2.9	> 40	0.9	5.6	significantly enhanced cytotoxicity; also recorded: most effective compound across all cancer cell lines tested	cytotoxicity to normal HEK293 cells, in words (HEK293): no notable impact; cell death / apoptosis by AO-EB staining (C4-2 cells [2]): robust cell death; also recorded: induced substantial apoptosis; tubulin assembly (β-tubulin antibody staining) (tubulin in C4-2 cells): significant loss of tubulin assembly; also recorded: increases tubulin depolymerization; ROS levels (DCFDA) (C4-2 cells [3]): robust increase in ROS levels; also recorded: raises the levels of ROS; IC50 (C4-2; [7]): 0.98 µM; mitochondrial depolarization (JC-1) (C4-2 cells [4]): induced significant mitochondrial depolarization; also recorded: induces mitochondrial depolarization; number and size of colonies (C4-2 cells [5]): significantly inhibited the number and size of colonies; also recorded: inhibits colony formation; level of p-53 and c-jun (p-53 and c-jun): upregulate the level of p-53 and c-jun
CCCOc1ccc2[nH]cc(C(=O)C(C#N)=Cc3cn(C)c4ccccc34)c2c1 [21k, 3-(1-Methyl-1H-indol-3-yl)-2-(5-propoxy-1H-indole-3-carbonyl)acrylonitrile]	18.6	28	39.8	13.8	16.1	–	–
COc1cc2[nH]cc(C(=O)C(C#N)=Cc3cn(C)c4ccccc34)c2cc1OC [21n, 2-(5,6-Dimethoxy-1H-indole-3-carbonyl)-3-(1-methyl-1H-indol-3-yl)acrylonitrile]	5.61	20.5	> 40	1.02	7.1	improved the selectivity against prostate cancer cell lines	–
CCn1cc(C=C(C#N)C(=O)c2c[nH]c3cc(OC)c(OC)cc23)c2ccccc21 [21o, 2-(5,6-Dimethoxy-1H-indole-3-carbonyl)-3-(1-ethyl-1H-indol-3-yl)acrylonitrile]	31.5	26	> 40	5.9	19	improved the selectivity against prostate cancer cell lines	–
COc1cc2[nH]cc(C(=O)C(C#N)=Cc3cn(Cc4ccc(Cl)cc4)c4ccccc34)c2cc1OC [21p, 3-(1-(4-Chlorobenzyl)-1H-indol-3-yl)-2-(5,6-dimethoxy-1H-indole-3-carbonyl)-acrylonitrile]	> 40	> 40	> 40	31	> 40	detrimental for the activity	–
COc1ccc(C=C(C#N)C(=O)c2c[nH]c3ccccc23)cc1 [21q, 2-(1H-Indole-3-carbonyl)-3-(4-methoxyphenyl)acrylonitrile]	25	28	> 40	> 40	37	detrimental for the activity	–
COc1ccc(C=C(C#N)C(=O)c2c[nH]c3ccccc23)cc1OC [21r, 3-(3,4-Dimethoxyphenyl)-2-(1H-indole-3-carbonyl)acrylonitrile]	> 40	34	31	> 40	25	detrimental for the activity	–
